Measured values from ChEMBL document CHEMBL1123837, “1-Amino-substituted 4-methyl-5H-pyrido[3',4':4,5]pyrrolo[3,2-c]pyridines: a new class of antineoplastic agents” (J Med Chem, 1987).
The source made the active and inactive calls. The rule behind the calls is not given here.

Assays:
Mus musculus [1] = assay: In vivo antitumor activity was determined against P388 leukemia cells expressed as number of animals survived; format: functional
Procedure, shortened: (§1)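 P388 leukemia, 10^6 viable cells inoculated ip on day 0 into CDF1 hybrid male or female mice, 10 mice per group. Compounds were given ip in distilled water (0.1 mL/10 g body weight) at various doses on days 1-5. Vehicle controls were treated the same way. NCI protocols were followed.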

Mus musculus [2] = assay: In vivo antitumor activity was evaluated on L1210 leukemia model and weight change in tumors was determined at 20 mg/kg dosage concentration; format: functional
Mus musculus [3] = assay: In vivo antitumor activity was evaluated on L1210 leukemia model and number of survivors (animals) was determined at 20 mg/kg dosage concentration; format: functional
Procedure, shortened: (§2)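 L1210 leukemia, 10^5 viable cells inoculated ip on day 0 into CDF1 hybrid male or female mice, 10 mice per group. Compounds were given ip in distilled water (0.1 mL/10 g body weight) on days 1-5. Vehicle controls were treated the same way. NCI protocols were followed. T/C = median survival day of treated mice / median survival day of vehicle controls × 100.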

Mus musculus [4] = assay: In vivo antitumor activity was evaluated on L1210 leukemia model and percent of treated/control of tumor cells was determined at 20 mg/kg dosage concentration; format: functional; procedure, shortened: as §2
Mus musculus [5] = assay: In vivo antitumor activity was evaluated on L1210 leukemia model and median survival day was determined at 20 mg/kg dosage concentration; format: functional; procedure, shortened: as §2
Mus musculus [6] = assay: In vivo antitumor activity was determined against P388 leukemia cells expressed as treated/control at the dose of 40 mg/kg; format: functional
Procedure, shortened: (§3)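 Following NCI protocols, 10^6 viable P388 leukemia cells were inoculated ip on day 0 into male or female CDF1 hybrid mice, 10 per test group. Compounds in distilled water were given ip (0.1 mL/10 g body weight) at various doses on days 1–5. T/C = median survival day of treated / median survival day of negative controls × 100.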

Mus musculus [7] = assay: In vivo antitumor activity was determined against P388 leukemia cells expressed as treated/control at the dose of 5 mg/kg; format: functional; procedure, shortened: as §3
Mus musculus [8] = assay: In vivo antitumor activity was determined against P388 leukemia cells expressed as treated/control at the dose of 20 mg/kg; format: functional; procedure, shortened: as §3
Calf thymus DNA = assay: Binding affinity for DNA by ethidium bromide displacement assay; format: nucleic-acid assay; details: Bos taurus
Procedure, shortened: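 Competitive ethidium bromide displacement with calf thymus DNA at 10 µg/mL in 20 mM Na phosphate buffer, 0.1 M NaCl, 1 mM EDTA, pH 7.4. The apparent DNA affinity constant is given in 10^6 M^-1 ± standard deviation, from 6 values across two independent experiments.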

Mus musculus [9] = assay: In vivo antitumor activity was determined against P388 leukemia cells expressed as treated/control at the dose of 10 mg/kg; format: functional; procedure, shortened: as §3
Mus musculus [10] = assay: In vivo antitumor activity was evaluated on L1210 leukemia model and weight change in tumors was determined at 60 mg/kg dosage concentration.; format: functional
Mus musculus [11] = assay: In vivo antitumor activity was evaluated on L1210 leukemia model and median survival day was determined at 15 mg/kg dosage concentration.; format: functional; procedure, shortened: as §2
Mus musculus [12] = assay: In vivo antitumor activity was evaluated on L1210 leukemia model and weight change in tumors was determined at 80 mg/kg dosage concentration.; format: functional
Mus musculus [13] = assay: In vivo antitumor activity was evaluated on L1210 leukemia model and number of survivors (animals) was determined at 60 mg/kg dosage concentration; number of survivors given as 1/10; format: functional; procedure, shortened: as §2
Mus musculus [14] = assay: In vivo antitumor activity was evaluated on L1210 leukemia model and percent of treated/control of tumor cells was determined at 80 mg/kg dosage concentration.; format: functional
Procedure, shortened: as §3, with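 “10^5” for “10^6”, “L1210” for “P388”, “dosed” for “given”, “daily” for “at various doses”, “treated mice” for “treated”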

Mus musculus [15] = assay: In vivo antitumor activity was evaluated on L1210 leukemia model and percent of treated/control of tumor cells was determined at 60 mg/kg dosage concentration.; format: functional
Procedure, shortened: as §3, with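 “10^5” for “10^6”, “L1210” for “P388”, “dosed” for “given”, “daily” for “at various doses”, “treated mice” for “treated”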

Mus musculus [16] = assay: In vivo antitumor activity was determined against P388 leukemia cells expressed as number of; format: functional; procedure, shortened: as §1
Mus musculus [17] = assay: In vivo antitumor activity was evaluated on L1210 leukemia model and median survival day was determined at 80 mg/kg dosage concentration.; format: functional; procedure, shortened: as §2
Mus musculus [18] = assay: In vivo antitumor activity was evaluated on L1210 leukemia model and percent of treated/control of tumor cells was determined at 30 mg/kg dosage concentration; format: functional
Procedure, shortened: as §3, with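 “10^5” for “10^6”, “L1210” for “P388”, “dosed” for “given”, “daily” for “at various doses”, “treated mice” for “treated”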

Mus musculus [19] = assay: In vivo antitumor activity was evaluated on L1210 leukemia model and number of survivors (animals) was determined at 5 mg/kg dosage concentration; number of survivors given as 0/10; format: functional; procedure, shortened: as §2
Mus musculus [20] = assay: In vivo antitumor activity was evaluated on L1210 leukemia model and percent of treated/control of tumor cells was determined at 15 mg/kg dosage concentration.; format: functional
Procedure, shortened: as §3, with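 “10^5” for “10^6”, “L1210” for “P388”, “dosed” for “given”, “daily” for “at various doses”, “treated mice” for “treated”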

Mus musculus [21] = assay: In vivo antitumor activity was evaluated on L1210 leukemia model and number of survivors (animals) was determined at 30 mg/kg dosage concentration; number of survivors given as 0/10; format: functional; procedure, shortened: as §2
Mus musculus [22] = assay: In vivo antitumor activity was determined against P388 leukemia cells expressed as treated/control at the dosage of 20 mg/kg; format: functional; procedure, shortened: as §3
Mus musculus [23] = assay: In vivo antitumor activity was evaluated on L1210 leukemia model and percent of treated/control of tumor cells was determined at 2.5 mg/kg dosage concentration; format: functional
Procedure, shortened: as §3, with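 “10^5” for “10^6”, “L1210” for “P388”, “dosed” for “given”, “daily” for “at various doses”, “treated mice” for “treated”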

Mus musculus [24] = assay: In vivo antitumor activity was evaluated on L1210 leukemia model and weight change in tumors was determined at 30 mg/kg dosage concentration; format: functional
Mus musculus [25] = assay: In vivo antitumor activity was evaluated on L1210 leukemia model and number of survivors (animals) was determined at 15 mg/kg dosage concentration; number of survivors given as 0/10; format: functional; procedure, shortened: as §2
Mus musculus [26] = assay: In vivo antitumor activity was evaluated on L1210 leukemia model and number of survivors (animals) was determined at 80 mg/kg dosage concentration; number of survivors given as 0/10; format: functional; procedure, shortened: as §2
Mus musculus [27] = assay: In vivo antitumor activity was evaluated on L1210 leukemia model and weight change in tumors was determined at 2.5 mg/kg dosage concentration; format: functional
Mus musculus [28] = assay: In vivo antitumor activity was evaluated on L1210 leukemia model and percent of treated/control of tumor cells was determined at 5 mg/kg dosage concentration; format: functional
Procedure, shortened: as §3, with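 “10^5” for “10^6”, “L1210” for “P388”, “dosed” for “given”, “daily” for “at various doses”, “treated mice” for “treated”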

Mus musculus [29] = assay: In vivo antitumor activity was determined against P388 leukemia cells expressed as treated/control at the dosage of 40 mg/kg; format: functional; procedure, shortened: as §3
Mus musculus [30] = assay: In vivo antitumor activity was evaluated on L1210 leukemia model and median survival day was determined at 60 mg/kg dosage concentration.; format: functional; procedure, shortened: as §2
Mus musculus [31] = assay: In vivo antitumor activity was determined against P388 leukemia cells expressed as treated/control at the dosage of 10 mg/kg; format: functional; procedure, shortened: as §3
Mus musculus [32] = assay: In vivo antitumor activity was evaluated on L1210 leukemia model and median survival day was determined at 5 mg/kg dosage concentration; format: functional; procedure, shortened: as §2
Mus musculus [33] = assay: In vivo antitumor activity was determined against P388 leukemia cells expressed as treated/control at the dosage of 50 mg/kg; format: functional; procedure, shortened: as §3
Mus musculus [34] = assay: In vivo antitumor activity was evaluated on L1210 leukemia model and number of survivors (animals) was determined at 2.5 mg/kg dosage concentration; number of survivors given as 0/10; format: functional; procedure, shortened: as §2
Mus musculus [35] = assay: In vivo antitumor activity was evaluated on L1210 leukemia model and median survival day was determined at 30 mg/kg dosage concentration; format: functional; procedure, shortened: as §2
Mus musculus [36] = assay: In vivo antitumor activity was evaluated on L1210 leukemia model and median survival day was determined at 2.5 mg/kg dosage concentration; format: functional; procedure, shortened: as §2
Mus musculus [37] = assay: In vivo antitumor activity was evaluated on L1210 leukemia model and weight change in tumors was determined at 15 mg/kg dosage concentration.; format: functional
Mus musculus [38] = assay: In vivo antitumor activity was evaluated on L1210 leukemia model and weight change in tumors was determined at 5 mg/kg dosage concentration; format: functional
Mus musculus [39] = assay: In vivo antitumor activity was determined against P388 leukemia cells expressed as treated/control at the dose of 60 mg/kg; T = toxic at this dose; format: organism-based; design: dose 60 mg/kg; procedure, shortened: as §3
[40] = In vitro cytotoxicity against L1210 cells was determined after 48 hours of incubation; format: cell-based; details: mouse, read-out: ID50
Procedure, shortened: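 Exponentially growing L1210 cells were cultured in RPMI 1640 with 2 mM glutamine, penicillin/streptomycin and 10% fetal calf serum, under 5% CO2 at 37 °C. Drugs dissolved in distilled water were added to cells at 0.8 × 10^5 cells/mL for 48 h, then cells were counted. ID50 was estimated by regression of dose-response data, as the mean of two values from two independent experiments.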

Mus musculus [41] = assay: In vivo antitumor activity was determined against P388 leukemia cells expressed as treated/control at the dosage of (0.3-40)mg/kg; IA= inactive; format: functional, organism-based; procedure, shortened: as §3

O=c1[nH]cc(F)c(=O)[nH]1 [FLUOROURACIL]
Survivors (Mus musculus [1]): 0
Weight changes (Mus musculus [2]): 0.1 g
Survivors (Mus musculus [3]): 10
T/C (Mus musculus [4]): 196%
Median survival day (Mus musculus [5]): 18

Cc1cnc(NCCCN(C)C)c2c3cnccc3n(C)c12
T/C (Mus musculus [6]): 173
T/C (Mus musculus [7]): 136
T/C (Mus musculus [8]): 167
K aff (Calf thymus DNA): 40000 M⁻¹
T/C (Mus musculus [9]): 150

CCN(CC)CCCNc1ncc(C)c2c1c1cnccc1n2C
Weight changes (Mus musculus [10]): -2.3 g
Median survival day (Mus musculus [11]): 13.75
Weight changes (Mus musculus [12]): -2.3 g
Survivors (Mus musculus [13]): 1
T/C (Mus musculus [14]): 99%
T/C (Mus musculus [15]): 196%
Survivors (Mus musculus [16]): 3
Median survival day (Mus musculus [17]): 9.1
T/C (Mus musculus [18]): 187.5%
Survivors (Mus musculus [19]): 0
T/C (Mus musculus [20]): 149%
Survivors (Mus musculus [21]): 0
T/C (Mus musculus [22]): 164
T/C (Mus musculus [23]): 118%
Weight changes (Mus musculus [24]): 0.2 g
Survivors (Mus musculus [25]): 0
Survivors (Mus musculus [26]): 0
Weight changes (Mus musculus [27]): 0.7 g
T/C (Mus musculus [28]): 138%
T/C (Mus musculus [29]): 172
Median survival day (Mus musculus [30]): 18
T/C (Mus musculus [31]): 147
K aff (Calf thymus DNA): 40000 M⁻¹
Median survival day (Mus musculus [32]): 12.75
T/C (Mus musculus [33]): 207
Survivors (Mus musculus [34]): 0
Median survival day (Mus musculus [35]): 17.25
Median survival day (Mus musculus [36]): 10.9
Weight changes (Mus musculus [37]): 0.8 g
Weight changes (Mus musculus [38]): -0.3 g

CCN(CC)CCCNc1ncc(C)c2c1c1cnccc1n2CC
T/C (Mus musculus [39]): Toxic
CC50 at 48 h [40]: 1400 nM
K aff (Calf thymus DNA): 17000 M⁻¹
T/C (Mus musculus [41]): inactive
